Reference: ChEMBL document CHEMBL4196175, “First SAR Study for Overriding NRAS Mutant Driven Acute Myeloid Leukemia” (J Med Chem, 2018)
Activity calls are given as the source filed them. The rule behind the calls is not given here.

Tests used:
OCI-AML-3 [1] = assay: Growth inhibition of human OCI-AML3 cells harboring NRAS-Q61L mutant after 72 hrs by celltiter-glo assay; format: functional; conditions: OCI-AML-3, 72 h
OCI-AML-3 [2] = assay: Growth inhibition of ACK1/GCK knockdown human OCI-AML3 cells harboring NRAS-Q61L mutant at 0.2 uM after 72 hrs by celltiter-glo assay; format: functional, cell-based
[3] = target: T1, Mitogen-activated protein kinase kinase kinase kinase 2 (Mus musculus) (UniProt Q61161); assay: Inhibition of GCK in mouse BA/F3 cells harboring NRAS-G12D mutant assessed as reduction in p38 phosphorylation at Thr180/Tyr182 at 1 uM after 2 hrs by Western blot analysis; format: cell-based
T1 sequence (whole entry): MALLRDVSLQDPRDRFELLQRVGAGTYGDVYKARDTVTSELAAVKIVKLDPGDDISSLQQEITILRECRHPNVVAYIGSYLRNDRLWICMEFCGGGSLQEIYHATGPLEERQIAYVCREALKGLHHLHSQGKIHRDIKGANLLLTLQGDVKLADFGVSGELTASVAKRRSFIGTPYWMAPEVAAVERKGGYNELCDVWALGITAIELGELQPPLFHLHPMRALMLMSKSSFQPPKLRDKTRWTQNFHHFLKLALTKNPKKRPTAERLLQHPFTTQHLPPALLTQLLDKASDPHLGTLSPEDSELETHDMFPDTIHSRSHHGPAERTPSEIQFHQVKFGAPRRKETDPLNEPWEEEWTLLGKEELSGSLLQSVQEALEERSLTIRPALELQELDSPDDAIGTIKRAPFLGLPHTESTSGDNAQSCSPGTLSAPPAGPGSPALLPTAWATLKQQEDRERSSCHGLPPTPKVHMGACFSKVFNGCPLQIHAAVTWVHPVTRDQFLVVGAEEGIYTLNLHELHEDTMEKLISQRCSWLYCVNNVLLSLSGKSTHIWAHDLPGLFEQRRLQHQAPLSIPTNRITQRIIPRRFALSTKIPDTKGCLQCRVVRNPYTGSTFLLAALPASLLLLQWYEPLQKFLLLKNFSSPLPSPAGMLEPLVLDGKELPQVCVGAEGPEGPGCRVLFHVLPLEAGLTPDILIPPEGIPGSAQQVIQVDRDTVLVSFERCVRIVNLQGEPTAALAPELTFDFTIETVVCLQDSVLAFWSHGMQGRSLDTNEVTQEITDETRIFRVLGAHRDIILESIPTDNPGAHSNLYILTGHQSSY
How it was run: (§1)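 Ba/F3-NRAS-G12D or OCI-AML3 cells exposed 2 h to compounds (1 µM, or a dose series in OCI-AML3); phospho-p70S6K1, phospho-AKT S473, phospho-JNK and phospho-p38 assessed by western blot, actin as loading control.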

[4] = target: T2, Mitogen-activated protein kinase kinase kinase kinase 2 (Homo sapiens) (UniProt Q12851); assay: Inhibition of GCK in human OCI-AML3 cells harboring NRAS Q61L mutant assessed as reduction in JNK phosphorylation at T183/Y185 at 1 uM after 2 hrs by Western blot analysis; format: cell-based; how it was run: as §1
T2 sequence (whole entry): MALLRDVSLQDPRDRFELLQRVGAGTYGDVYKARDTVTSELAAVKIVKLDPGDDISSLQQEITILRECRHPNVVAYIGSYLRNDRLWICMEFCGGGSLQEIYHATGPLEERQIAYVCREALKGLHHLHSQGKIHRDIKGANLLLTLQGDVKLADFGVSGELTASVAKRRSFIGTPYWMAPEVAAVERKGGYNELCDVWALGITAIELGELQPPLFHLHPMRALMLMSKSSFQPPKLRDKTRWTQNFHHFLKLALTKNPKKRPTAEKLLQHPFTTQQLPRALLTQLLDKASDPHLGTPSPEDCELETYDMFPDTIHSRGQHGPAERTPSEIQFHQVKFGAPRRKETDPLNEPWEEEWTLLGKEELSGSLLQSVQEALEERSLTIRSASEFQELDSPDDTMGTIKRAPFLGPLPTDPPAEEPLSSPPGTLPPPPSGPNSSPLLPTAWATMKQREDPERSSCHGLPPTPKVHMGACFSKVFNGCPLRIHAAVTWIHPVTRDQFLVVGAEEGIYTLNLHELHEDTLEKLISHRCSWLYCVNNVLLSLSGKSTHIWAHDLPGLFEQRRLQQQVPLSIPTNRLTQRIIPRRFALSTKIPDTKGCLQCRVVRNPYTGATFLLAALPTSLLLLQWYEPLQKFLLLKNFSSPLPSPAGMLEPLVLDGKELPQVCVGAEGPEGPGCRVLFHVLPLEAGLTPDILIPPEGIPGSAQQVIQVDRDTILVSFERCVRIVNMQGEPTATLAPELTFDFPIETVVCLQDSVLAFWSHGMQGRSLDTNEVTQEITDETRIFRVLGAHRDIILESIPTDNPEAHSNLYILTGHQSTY

[5] = target: T3, Mitogen-activated protein kinase kinase kinase kinase 2 (Homo sapiens, UniProt Q12851); assay: Inhibition of GCK (unknown origin) by radiometric biochemical kinase assay
T3 sequence (Q12851 whole entry): T2 sequence (whole entry)

[6] = Growth inhibition of parental mouse BA/F3 cells after 72 hrs by celltiter-glo assay; format: cell-based, BaF3
Activated CDC42 kinase 1 = Activated CDC42 kinase 1 (Homo sapiens, UniProt Q07912); assay: Inhibition of ACK1 (unknown origin) by radiometric biochemical kinase assay
CYP2D6 = CYP2D6 (Homo sapiens, UniProt P10635); assay: Inhibition of CYP2D6 (unknown origin) assessed as activity remaining at 10 uM relative to control; format: ADME; conditions: read-out: Activity
[7] = Metabolic stability in human liver microsomes assessed as compound remaining at 1 uM after 30 mins; format: ADME, microsome; conditions: read-out: Stability
[8] = target: Activated CDC42 kinase 1 (Mus musculus) (UniProt O54967); assay: Inhibition of ACK1 in mouse BA/F3 cells harboring NRAS-G12D mutant assessed as reduction in AKT phosphorylation at S473 at 1 uM after 2 hrs by Western blot analysis; format: cell-based; how it was run: as §1
CYP2C9 = CYP2C9 (Homo sapiens, UniProt P11712); assay: Inhibition of CYP2C9 (unknown origin) assessed as activity remaining at 10 uM relative to control; format: ADME; conditions: read-out: Activity
[9] = Growth inhibition of parental human U937 cells after 72 hrs by celltiter-glo assay; format: cell-based, U-937
[10] = Metabolic stability in rat liver microsomes assessed as compound remaining at 1 uM after 30 mins; format: ADME, microsome; conditions: read-out: Stability
Mus musculus = species on record: Mus musculus; assay: Inhibition of ACK1/GCK in mouse BA/F3 cells assessed as reduction in NRAS-G12D mutant-mediated cell proliferation after 72 hrs by celltiter-glo assay; format: cell-based
OCI-AML-3 [11] = assay: Inhibition of anchorage-independent cell growth in human OCI-AML3 cells harboring NRAS Q61L mutant assessed as reduction in colony number at 0.1 to 1 uM after 14 days by iodonitrotetrazolium chloride staining-based soft agar assay; format: functional
How it was run: (§2)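 OCI-AML3 cells embedded in 0.7% low-melting agar, incubated 2 weeks with compound at 0.1 or 1 µM; colony number and colony size per well measured by automated image analysis; n = 3 per condition, SD, one-way ANOVA.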

OCI-AML-3 [12] = assay: Inhibition of anchorage-independent cell growth in human OCI-AML3 cells harboring NRAS Q61L mutant assessed as reduction in colony size at 0.1 to 1 uM after 14 days by iodonitrotetrazolium chloride staining-based soft agar assay; format: functional; how it was run: as §2

Chain of Activated CDC42 kinase 1 (Mus musculus) (O54967 whole entry): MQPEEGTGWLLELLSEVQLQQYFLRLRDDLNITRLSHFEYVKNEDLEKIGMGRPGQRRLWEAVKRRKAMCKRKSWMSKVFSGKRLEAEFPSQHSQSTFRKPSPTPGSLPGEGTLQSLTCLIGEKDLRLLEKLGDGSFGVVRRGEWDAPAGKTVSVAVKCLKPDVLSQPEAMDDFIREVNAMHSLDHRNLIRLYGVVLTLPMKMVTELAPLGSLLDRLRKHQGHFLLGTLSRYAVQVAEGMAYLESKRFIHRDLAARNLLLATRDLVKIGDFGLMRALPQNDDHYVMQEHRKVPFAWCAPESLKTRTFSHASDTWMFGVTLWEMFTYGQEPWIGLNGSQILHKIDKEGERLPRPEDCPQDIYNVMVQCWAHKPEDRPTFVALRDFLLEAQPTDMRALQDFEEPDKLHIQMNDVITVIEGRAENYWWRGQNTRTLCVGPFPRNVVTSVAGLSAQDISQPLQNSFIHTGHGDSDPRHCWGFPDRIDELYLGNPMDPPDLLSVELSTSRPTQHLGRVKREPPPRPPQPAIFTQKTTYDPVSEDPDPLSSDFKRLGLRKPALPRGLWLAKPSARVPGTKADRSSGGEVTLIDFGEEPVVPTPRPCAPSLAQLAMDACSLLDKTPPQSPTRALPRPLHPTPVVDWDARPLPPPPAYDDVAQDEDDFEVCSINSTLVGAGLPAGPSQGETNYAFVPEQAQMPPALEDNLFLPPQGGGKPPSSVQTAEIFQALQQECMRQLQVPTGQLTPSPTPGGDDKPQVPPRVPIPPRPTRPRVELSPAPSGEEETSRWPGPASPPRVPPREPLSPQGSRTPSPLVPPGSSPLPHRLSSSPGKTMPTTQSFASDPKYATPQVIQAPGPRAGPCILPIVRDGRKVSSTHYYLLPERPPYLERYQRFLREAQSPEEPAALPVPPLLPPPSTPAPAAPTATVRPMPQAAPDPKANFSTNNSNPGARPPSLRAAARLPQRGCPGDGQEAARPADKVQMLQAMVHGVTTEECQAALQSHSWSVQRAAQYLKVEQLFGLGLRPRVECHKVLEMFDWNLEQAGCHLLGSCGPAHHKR
Chain of CYP2C9 (P11712 whole entry): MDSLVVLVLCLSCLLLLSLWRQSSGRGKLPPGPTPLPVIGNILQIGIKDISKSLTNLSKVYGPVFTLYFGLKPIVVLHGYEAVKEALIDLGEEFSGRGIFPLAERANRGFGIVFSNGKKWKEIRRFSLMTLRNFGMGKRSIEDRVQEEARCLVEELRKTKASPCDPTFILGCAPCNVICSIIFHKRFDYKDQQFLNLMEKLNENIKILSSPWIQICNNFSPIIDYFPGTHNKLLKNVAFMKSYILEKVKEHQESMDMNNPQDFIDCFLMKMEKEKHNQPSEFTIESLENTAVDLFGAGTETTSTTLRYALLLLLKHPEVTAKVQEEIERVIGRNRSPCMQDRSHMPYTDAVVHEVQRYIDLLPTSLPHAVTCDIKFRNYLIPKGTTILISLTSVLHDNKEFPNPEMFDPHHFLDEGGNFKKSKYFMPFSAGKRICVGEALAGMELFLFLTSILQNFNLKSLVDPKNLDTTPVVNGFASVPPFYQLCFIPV
Chain of Activated CDC42 kinase 1 (Q07912 whole entry): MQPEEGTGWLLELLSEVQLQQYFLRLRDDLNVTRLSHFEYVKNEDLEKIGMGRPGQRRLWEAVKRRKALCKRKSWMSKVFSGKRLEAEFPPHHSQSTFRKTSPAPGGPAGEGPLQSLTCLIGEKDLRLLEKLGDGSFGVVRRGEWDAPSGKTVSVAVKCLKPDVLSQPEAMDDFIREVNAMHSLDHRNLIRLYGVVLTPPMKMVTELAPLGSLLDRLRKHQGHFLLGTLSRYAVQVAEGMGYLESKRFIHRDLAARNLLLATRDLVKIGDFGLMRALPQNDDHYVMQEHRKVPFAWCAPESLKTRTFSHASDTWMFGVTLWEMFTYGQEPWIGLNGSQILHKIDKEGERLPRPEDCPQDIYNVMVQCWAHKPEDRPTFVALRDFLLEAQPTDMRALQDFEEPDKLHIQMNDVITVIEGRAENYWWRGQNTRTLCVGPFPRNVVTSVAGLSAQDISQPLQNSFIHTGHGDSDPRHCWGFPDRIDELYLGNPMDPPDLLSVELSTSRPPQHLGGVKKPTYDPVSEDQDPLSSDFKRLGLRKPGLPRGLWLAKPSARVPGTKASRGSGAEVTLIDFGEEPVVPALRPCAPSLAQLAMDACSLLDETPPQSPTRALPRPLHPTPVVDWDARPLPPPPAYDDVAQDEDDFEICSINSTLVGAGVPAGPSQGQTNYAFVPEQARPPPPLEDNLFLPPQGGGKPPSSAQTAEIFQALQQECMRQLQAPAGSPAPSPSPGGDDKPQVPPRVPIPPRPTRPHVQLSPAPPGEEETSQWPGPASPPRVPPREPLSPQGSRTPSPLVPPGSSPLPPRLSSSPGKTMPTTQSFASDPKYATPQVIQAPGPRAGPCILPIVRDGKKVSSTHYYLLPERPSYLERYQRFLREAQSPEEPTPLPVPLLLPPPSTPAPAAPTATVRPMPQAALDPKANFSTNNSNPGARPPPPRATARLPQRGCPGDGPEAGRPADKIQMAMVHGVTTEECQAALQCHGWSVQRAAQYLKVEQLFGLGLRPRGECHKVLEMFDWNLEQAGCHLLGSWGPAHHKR
Chain of CYP2D6 (P10635 whole entry): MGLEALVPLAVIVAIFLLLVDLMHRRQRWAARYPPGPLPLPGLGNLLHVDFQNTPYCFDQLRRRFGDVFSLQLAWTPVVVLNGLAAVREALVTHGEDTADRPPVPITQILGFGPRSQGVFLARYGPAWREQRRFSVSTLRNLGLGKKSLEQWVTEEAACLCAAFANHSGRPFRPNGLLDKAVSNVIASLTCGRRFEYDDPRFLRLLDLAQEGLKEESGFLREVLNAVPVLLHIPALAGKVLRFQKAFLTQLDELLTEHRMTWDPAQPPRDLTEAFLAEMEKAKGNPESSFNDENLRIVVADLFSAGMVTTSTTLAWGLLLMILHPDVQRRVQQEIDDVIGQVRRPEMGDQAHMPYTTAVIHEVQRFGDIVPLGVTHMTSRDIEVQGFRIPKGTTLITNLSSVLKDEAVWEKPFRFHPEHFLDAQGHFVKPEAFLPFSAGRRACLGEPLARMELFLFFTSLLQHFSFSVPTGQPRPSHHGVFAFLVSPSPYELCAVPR

Row | SMILES | GI50 (OCI-AML-3 [1]) [nM] | reduction in p38 phosphorylation (qualitative call) [3] | reduction in JNK phosphorylation (qualitative call) [4] | IC50 [5] [nM] | IC50 (Activated CDC42 kinase 1) [nM] | activity at 10 µM (CYP2D6) [%] | remaining at 0.5 h, 1 µM [7] [%] | reduction in AKT S473 phosphorylation (qualitative) [8] | activity at 10 µM (CYP2C9) [%] | remaining at 0.5 h, 1 µM [10] [%] | growth inhibition (GI) (OCI-AML-3 [2]) | GI50 at 72 h [6] [nM] | GI50 at 72 h [9] [nM] | GI50 (Mus musculus) [nM] | growth inhibition (GI) (OCI-AML-3 [11]) | growth inhibition (GI) (OCI-AML-3 [12])
1 | Cc1cc(Nc2ncc3c(n2)N(C)C(=O)N(c2cc(NC(=O)c4cccc(C(F)(F)F)c4)ccc2C)C3)n(C)n1 | 208 | Active | Active | 5 | 9 | 72 | 69.2 | Active | 38.3 | 82.3 | Active | 2060 | 2460 | 129 |  | 
2 | Cc1ccc(NC(=O)c2cccc(C(F)(F)F)c2)cc1N1Cc2cnc(N)nc2N(C)C1=O | 466 | Active | Active | 28 | 18 | 82.2 | 84.4 | Active | 68.1 | 81.3 |  | 2110 | 4970 | 223 | Active | Active
3 | CC(=O)N1CCN(c2ccc(Nc3ncc4c(n3)N(C)C(=O)N(c3cc(NC(=O)c5cccc(C(F)(F)F)c5)ccc3C)C4)cn2)CC1 | 179 |  |  | 1 | 8 | 83.1 | 47.3 |  | 15.6 | 75.4 | Active | 402 | 2480 | 59 | Active | Active

The next lines start with results.

Row | GI50 (OCI-AML-3 [1]) [nM] | reduction in p38 phosphorylation (qualitative call) [3] | reduction in JNK phosphorylation (qualitative call) [4] | IC50 [5] [nM] | IC50 (Activated CDC42 kinase 1) [nM] | activity at 10 µM (CYP2D6) [%] | remaining at 0.5 h, 1 µM [7] [%] | reduction in AKT S473 phosphorylation (qualitative) [8] | activity at 10 µM (CYP2C9) [%] | remaining at 0.5 h, 1 µM [10] [%] | SMILES | growth inhibition (GI) (OCI-AML-3 [2]) | GI50 at 72 h [6] [nM] | GI50 at 72 h [9] [nM] | GI50 (Mus musculus) [nM] | growth inhibition (GI) (OCI-AML-3 [11]) | growth inhibition (GI) (OCI-AML-3 [12])
4 | 37 | Active | Active | 2 | 6 | 4.9 | 57.5 | Active | 55.1 | 76.5 | Cc1ccc(Nc2ncc3c(n2)N(C)C(=O)N(c2cc(NC(=O)c4ccc(CN5CCC(N(C)C)C5)c(C(F)(F)F)c4)ccc2C)C3)cn1 (stereo unspecified) |  | 636 | 1970 | 23 | Active | Active
5 | 122 | Active | Active | 2 | 13 | 32.8 | 24.6 | Active | 29 | 38.3 | CCN1CCN(C(=O)c2ccc(Nc3ncc4c(n3)N(C)C(=O)N(c3cc(NC(=O)c5cccc(C(F)(F)F)c5)ccc3C)C4)cn2)CC1 | Active | 728 | 6480 | 107 |  | 
